Laboratory results as given in ChEMBL document CHEMBL3120060, “Synthesis, in vitro anticancer evaluation and in silico studies of novel imidazo[2,1-b]thiazole derivatives bearing pyrazole moieties” (2014).

Columns and labels:
Format in all cases: functional
[1] = test system: SF-539; assay: Cytotoxicity against human SF539 cells assessed as cell growth at 10 uM after 48 hrs by SRB assay; conditions: SF-539, 48 h, read-out: Activity
How it was run: (§1)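 NCI-60 single-dose screen. Cell lines grown in RPMI 1640 with 5% FBS and 2 mM L-glutamine, plated at 5000–40,000 cells/well according to doubling time, then preincubated 24 h at 37 °C in 5% CO2. Compounds dissolved in DMSO, tested at 10^-5 M for 48 h. Adherent cells fixed with cold TCA (10% final) and stained with 0.4% SRB in 1% acetic acid. Growth expressed as percent of untreated control.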

[2] = test system: SF-295; assay: Cytotoxicity against human SF295 cells assessed as cell growth at 10 uM after 48 hrs by SRB assay; conditions: SF-295, 48 h, read-out: Activity; how it was run: as §1
[3] = test system: SF-268; assay: Cytotoxicity against human SF268 cells assessed as cell growth at 10 uM after 48 hrs by SRB assay; conditions: SF-268, 48 h, read-out: Activity; how it was run: as §1
[4] = test system: SW-620; assay: Cytotoxicity against human SW620 cells assessed as cell growth at 10 uM after 48 hrs by SRB assay; conditions: SW-620, 48 h, read-out: Activity
How it was run: (§2)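 NCI-60 single-dose screen at 10^-5 M. Adherent lines are grown in RPMI 1640 with 5% FBS and 2 mM L-glutamine, seeded at 5000–40,000 cells/well by doubling time, and preincubated 24 h at 37 °C in 5% CO2. Drug is added from DMSO stock diluted in medium, then 48 h. Cells are fixed in cold TCA (final 10%) for 60 min and stained with 0.4% SRB in 1% acetic acid. Growth is expressed as % of untreated control using time-zero plates.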

[5] = test system: KM12; assay: Cytotoxicity against human KM12 cells assessed as cell growth at 10 uM after 48 hrs by SRB assay; conditions: KM12, 48 h, read-out: Activity; how it was run: as §1
[6] = test system: HCT-116; assay: Cytotoxicity against human HCT116 cells assessed as cell growth at 10 uM after 48 hrs by SRB assay; conditions: HCT-116, 48 h, read-out: Activity; how it was run: as §1
[7] = test system: HCC 2998; assay: Cytotoxicity against human HCC2998 cells assessed as cell growth at 10 uM after 48 hrs by SRB assay; conditions: HCC 2998, 48 h, read-out: Activity; how it was run: as §1
[8] = test system: COLO 205; assay: Cytotoxicity against human COLO205 cells assessed as cell growth at 10 uM after 48 hrs by SRB assay; conditions: COLO 205, 48 h, read-out: Activity; how it was run: as §1
[9] = test system: NCI-H522; assay: Cytotoxicity against human NCI-H522 cells assessed as cell growth at 10 uM after 48 hrs by SRB assay; conditions: NCI-H522, 48 h, read-out: Activity; how it was run: as §1
[10] = test system: NCI-H460; assay: Cytotoxicity against human NCI-H460 cells assessed as cell growth at 10 uM after 48 hrs by SRB assay; conditions: NCI-H460, 48 h, read-out: Activity; how it was run: as §1
[11] = test system: NCI-H322M; assay: Cytotoxicity against human NCI-H322M cells assessed as cell growth at 10 uM after 48 hrs by SRB assay; conditions: read-out: Activity; how it was run: as §1
[12] = test system: NCI-H226; assay: Cytotoxicity against human NCI-H226 cells assessed as cell growth at 10 uM after 48 hrs by SRB assay; conditions: NCI-H226, 48 h, read-out: Activity; how it was run: as §1
[13] = test system: HOP-92; assay: Cytotoxicity against human HOP92 cells assessed as cell growth at 10 uM after 48 hrs by SRB assay; conditions: HOP-92, 48 h, read-out: Activity; how it was run: as §1
[14] = test system: A549; assay: Cytotoxicity against human A549 cells assessed as cell growth at 10 uM after 48 hrs by SRB assay; conditions: A549, 48 h, read-out: Activity; how it was run: as §1
[15] = test system: RPMI-8226; assay: Cytotoxicity against human RPMI8226 cells assessed as cell growth at 10 uM after 48 hrs by SRB assay; conditions: RPMI-8226, 48 h, read-out: Activity; how it was run: as §1
[16] = test system: MOLT-4; assay: Cytotoxicity against human MOLT4 cells assessed as cell growth at 10 uM after 48 hrs by SRB assay; conditions: MOLT-4, 48 h, read-out: Activity; how it was run: as §1
[17] = test system: CCRF-CEM; assay: Cytotoxicity against human CCRF-CEM cells assessed as cell growth at 10 uM after 48 hrs by SRB assay; conditions: read-out: Activity; how it was run: as §1
[18] = test system: T47D; assay: Cytotoxicity against human T47D cells assessed as cell growth at 10 uM after 48 hrs by SRB assay; conditions: read-out: Activity; how it was run: as §2
[19] = test system: DU-145; assay: Cytotoxicity against human DU145 cells assessed as cell growth at 10 uM after 48 hrs by SRB assay; conditions: DU-145, 48 h, read-out: Activity; how it was run: as §1
[20] = test system: PC-3; assay: Cytotoxicity against human PC3 cells assessed as cell growth at 10 uM after 48 hrs by SRB assay; conditions: PC-3, 48 h, read-out: Activity; how it was run: as §1
[21] = test system: TK-10; assay: Cytotoxicity against human TK10 cells assessed as cell growth at 10 uM after 48 hrs by SRB assay; conditions: TK-10, 48 h, read-out: Activity; how it was run: as §2
[22] = test system: SN12C; assay: Cytotoxicity against human SN12C cells assessed as cell growth at 10 uM after 48 hrs by SRB assay; conditions: read-out: Activity; how it was run: as §1
[23] = test system: CAKI-1; assay: Cytotoxicity against human CAKI-1 cells assessed as cell growth at 10 uM after 48 hrs by SRB assay; conditions: CAKI-1, 48 h, read-out: Activity; how it was run: as §1
[24] = test system: SK-OV-3; assay: Cytotoxicity against human SKOV3 cells assessed as cell growth at 10 uM after 48 hrs by SRB assay; conditions: SK-OV-3, 48 h, read-out: Activity; how it was run: as §1
[25] = Cytotoxicity against human NCI-ADR-RES cells assessed as cell growth at 10 uM after 48 hrs by SRB assay; conditions: read-out: Activity; how it was run: as §1
[26] = test system: OVCAR-8; assay: Cytotoxicity against human OVCAR8 cells assessed as cell growth at 10 uM after 48 hrs by SRB assay; conditions: OVCAR-8, 48 h, read-out: Activity; how it was run: as §1
[27] = Cytotoxicity against human OVCAR5 cells assessed as cell growth at 10 uM after 48 hrs by SRB assay; conditions: OVCAR-5, 48 h, read-out: Activity; how it was run: as §1
[28] = Cytotoxicity against human OVCAR4 cells assessed as cell growth at 10 uM after 48 hrs by SRB assay; conditions: OVCAR-4, 48 h, read-out: Activity; how it was run: as §1
[29] = test system: SK-MEL-28; assay: Cytotoxicity against human SK-MEL-28 cells assessed as cell growth at 10 uM after 48 hrs by SRB assay; conditions: SK-MEL-28, 48 h, read-out: Activity; how it was run: as §1
[30] = test system: MDA-MB-435; assay: Cytotoxicity against human MDA-MB-435 cells assessed as cell growth at 10 uM after 48 hrs by SRB assay; conditions: MDA-MB-435, 48 h, read-out: Activity; how it was run: as §1
[31] = test system: Malme-3M; assay: Cytotoxicity against human MALME-3M cells assessed as cell growth at 10 uM after 48 hrs by SRB assay; conditions: read-out: Activity; how it was run: as §1
[32] = test system: LOX IMVI; assay: Cytotoxicity against human LOXIMVI cells assessed as cell growth at 10 uM after 48 hrs by SRB assay; conditions: read-out: Activity; how it was run: as §1
[33] = test system: SNB-75; assay: Cytotoxicity against human SNB75 cells assessed as cell growth at 10 uM after 48 hrs by SRB assay; conditions: SNB-75, 48 h, read-out: Activity; how it was run: as §1

SMILES	growth at 10 µM [1]	growth at 10 µM [3]	growth at 10 µM [4]	growth at 10 µM [5]	growth at 10 µM [6]	growth at 10 µM [7]	growth at 10 µM [8]	growth at 10 µM [9]	growth at 10 µM [10]	growth at 10 µM [11]	growth at 10 µM [12]	growth at 10 µM [13]	growth at 10 µM [14]	growth at 10 µM [15]	growth at 10 µM [16]	growth at 10 µM [17]	growth at 10 µM [18]	growth at 10 µM [19]	growth at 10 µM [20]	growth at 10 µM [21]	also measured
Cc1cc(C)n(-c2cn3c(-c4ccc(Cl)cc4)csc3n2)n1	104%	102%	100%	99.9%	89.8%	102%	100%	75.3%	101%	91%	81.5%	74.7%	85.8%	68.2%	81.3%	87.8%	80.7%	113%	79.1%	128%	growth at 10 µM [2]: 82.5%; growth at 10 µM [22]: 89%; growth at 10 µM [23]: 78.6%; growth at 10 µM [24]: 93.4%; growth at 10 µM [25]: 100%; growth at 10 µM [26]: 91.5%; growth at 10 µM [27]: 109%; growth at 10 µM [28]: 81.9%; growth at 10 µM [29]: 97.9%; growth at 10 µM [30]: 94.5%; growth at 10 µM [31]: 93.1%; growth at 10 µM [32]: 91.9%; growth at 10 µM [33]: 69.2%
O=C1CN2C(c3ccccc3)=CSC2=N1	97.5%	110%	94.8%	111%	97.6%	97.8%	102%	94.3%	105%	116%	102%	78%	98.3%	94.4%	95.4%	96.3%	84.4%	112%	82.4%	125%	growth at 10 µM [22]: 91.5%; growth at 10 µM [23]: 78.7%; growth at 10 µM [24]: 89.5%; growth at 10 µM [25]: 99.6%; growth at 10 µM [26]: 97.9%; growth at 10 µM [27]: 113%; growth at 10 µM [28]: 97.7%; growth at 10 µM [29]: 105%; growth at 10 µM [30]: 95.1%; growth at 10 µM [31]: 102%; growth at 10 µM [32]: 89.4%; growth at 10 µM [33]: 61%
